According to ChEMBL document CHEMBL3259714, “Pyrazolo[4,3-e][1,2,4]triazine sulfonamides as carbonic anhydrase inhibitors with antitumor activity” (Bioorg Med Chem, 2014):

Key:
MCF7 [1] = assay: Cytostatic activity against human MCF7 cells assessed as inhibition of DNA synthesis after 24 hrs by [3H]thymidine incorporation assay; format: functional, cell-based
Outline: (§1)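 Cells kept in DMEM with 10% FBS and penicillin/streptomycin at 37 °C. Seeded in 6-well plates and grown to about 80% confluency, in DMEM without phenol red with 10% CPSR1. Exposed to a range of concentrations plus 0.5 μCi [³H]-thymidine for 24 h at 37 °C. Cells trypsinized and washed with cold PBS until wash dpm matched the reagent control. Uptake counted by liquid scintillation as dpm/well. IC50 is mean ± S.D. of four independent experiments.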

MDA-MB-231 [2] = assay: Cytostatic activity against human MDA-MB-231 cells assessed as inhibition of DNA synthesis after 24 hrs by [3H]thymidine incorporation assay; format: functional, cell-based; outline: as §1
MCF7 [3] = assay: Inhibition of collagen synthesis in human MCF7 cells assessed as 5-[3H]-proline incorporation into proteins susceptible to action of bacterial collagenase after 24 hrs; format: functional, cell-based
Outline: (§2)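 Cells labelled 24 h in growth medium with 5-[³H]proline (5 μCi/mL, 28 Ci/mmol) at a range of compound concentrations. Collagen share of incorporated label found by digesting proteins with purified Clostridium histolyticum collagenase (Peterkofsky method). Cell and medium fractions combined. IC50 is the mean ± S.D. of three independent experiments run in duplicate.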

MDA-MB-231 [4] = assay: Inhibition of collagen synthesis in human MDA-MB-231 cells assessed as 5-[3H]-proline incorporation into proteins susceptible to action of bacterial collagenase after 24 hrs; format: functional, cell-based; outline: as §2
Carbonic anhydrase 1 = Carbonic anhydrase 1 (Homo sapiens, UniProt P00915); assay: Inhibition of human carbonic anhydrase 1-mediated CO2 hydration preincubated for 15 mins by stopped-flow assay
Carbonic anhydrase 2 = Carbonic anhydrase 2 (Homo sapiens, UniProt P00918); assay: Inhibition of human carbonic anhydrase 2-mediated CO2 hydration preincubated for 15 mins by stopped-flow assay
Carbonic anhydrase 9 = Carbonic anhydrase 9 (Homo sapiens, UniProt Q16790); assay: Inhibition of human carbonic anhydrase 9-mediated CO2 hydration preincubated for 15 mins by stopped-flow assay
Carbonic anhydrase 12 = Carbonic anhydrase 12 (Homo sapiens, UniProt O43570); assay: Inhibition of human carbonic anhydrase 12-mediated CO2 hydration preincubated for 15 mins by stopped-flow assay
MCF7 [5] = assay: Cytotoxicity against human MCF7 cells assessed as growth inhibition after 24 hrs by MTT assay; format: functional, cell-based; conditions: for IC50: MCF7, 24 h
Outline: (§3)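 Confluent cells in 6-well plates treated 24 h with a range of concentrations, then washed with PBS. MTT (0.5 mg/ml in PBS) added for 4 h at 37 °C, 5% CO₂. Dye dissolved in 0.1 mol/l HCl in isopropanol and read at 570 nm. Viability given as % of untreated control, run in triplicate. IC50 taken from dose-response curves as 50% viable cells versus control.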

MDA-MB-231 [6] = assay: Cytotoxicity against human MDA-MB-231 cells assessed as growth inhibition after 24 hrs by MTT assay; format: functional, cell-based; conditions: for IC50: MDA-MB-231, 24 h; outline: as §3

Sequence of Carbonic anhydrase 1 (P00915 whole entry): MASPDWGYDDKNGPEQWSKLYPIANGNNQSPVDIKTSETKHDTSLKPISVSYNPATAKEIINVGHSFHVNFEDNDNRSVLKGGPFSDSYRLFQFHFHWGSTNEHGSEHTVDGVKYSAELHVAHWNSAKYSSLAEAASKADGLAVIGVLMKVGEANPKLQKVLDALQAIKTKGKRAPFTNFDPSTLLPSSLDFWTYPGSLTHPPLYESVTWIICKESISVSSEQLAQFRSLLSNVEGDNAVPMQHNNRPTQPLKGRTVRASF
Sequence of Carbonic anhydrase 12 (O43570 whole entry): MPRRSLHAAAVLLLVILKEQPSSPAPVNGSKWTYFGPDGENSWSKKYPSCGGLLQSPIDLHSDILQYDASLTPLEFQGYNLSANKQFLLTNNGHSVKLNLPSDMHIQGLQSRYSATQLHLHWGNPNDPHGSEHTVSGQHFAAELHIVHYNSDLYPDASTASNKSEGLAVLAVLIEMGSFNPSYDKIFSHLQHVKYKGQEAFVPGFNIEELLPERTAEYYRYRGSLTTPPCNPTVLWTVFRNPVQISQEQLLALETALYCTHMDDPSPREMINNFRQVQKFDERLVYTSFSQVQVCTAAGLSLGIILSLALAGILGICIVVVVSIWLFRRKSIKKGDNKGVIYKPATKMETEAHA

| SMILES | inhibition (MCF7 [1]) | inhibition (MDA-MB-231 [2]) | IC50 (MCF7 [3]) [µM] | IC50 (MDA-MB-231 [4]) [µM] | Ki (Carbonic anhydrase 1) [µM] | Ki (Carbonic anhydrase 2) [µM] | Ki (Carbonic anhydrase 9) [µM] | Ki (Carbonic anhydrase 12) [µM] | growth inhibition (GI) (MCF7 [5]) | IC50 (MCF7 [5]) [µM] | growth inhibition (GI) (MDA-MB-231 [6]) | IC50 (MDA-MB-231 [6]) [µM] | IC50 (MCF7 [1]) [µM] | IC50 (MDA-MB-231 [2]) [µM] |
| --- | --- | --- | --- | --- | --- | --- | --- | --- | --- | --- | --- | --- | --- | --- |
| Cc1nn(C)c2nnc(Nc3ccc(S(=O)(=O)N4CCCC4)cc3)nc12 | Dose-dependent effect | Dose-dependent effect | > 200 | > 200 | > 50 | 0.0063 | 0.652 | 0.0081 |  |  |  |  |  |  |
| Cc1nn(C)c2nnc(Nc3ccc(S(=O)(=O)NCCN4CCOCC4)cc3)nc12 | Dose-dependent effect | Dose-dependent effect | 140 | 137 | > 50 | 0.719 | 0.824 | 0.0062 |  |  |  |  |  |  |
| CCOc1ccc(S(=O)(=O)NCCO)cc1-c1nnc2c(n1)c(C)nn2C | Dose-dependent effect | Dose-dependent effect |  |  |  |  |  |  | Dose-dependent effect | > 200 | Dose-dependent effect | > 200 | > 200 | > 200 |
| CCOc1ccc(S(=O)(=O)N2CCN(C)CC2)cc1-c1nnc2c(n1)c(C)nn2C | Dose-dependent effect | Dose-dependent effect |  |  |  |  |  |  | Dose-dependent effect | 110 | Dose-dependent effect | 115 | 140 | 152 |
| CCOc1ccc(S(=O)(=O)N2CCNCC2)cc1-c1nnc2c(n1)c(C)nn2C | Dose-dependent effect | Dose-dependent effect |  |  |  |  |  |  | Dose-dependent effect | 172 | Dose-dependent effect | 182 | 150 | 164 |
| CCOc1ccc(S(=O)(=O)NCCN2CCOCC2)cc1-c1nnc2c(n1)c(C)nn2C | Dose-dependent effect | Dose-dependent effect |  |  |  |  |  |  | Dose-dependent effect | 132 | Dose-dependent effect | 136 | 145 | 156 |
| Cc1nn(C)c2nnc(Nc3ccc(S(=O)(=O)N4CCNCC4)cc3)nc12 | Dose-dependent effect | Dose-dependent effect | 175 | 180 | > 50 | 0.703 | > 50 | 0.0057 |  |  |  |  |  |  |
| Cc1nn(C)c2nnc(Nc3ccccc3)nc12 |  |  |  |  | > 50 | 0.826 | 0.082 | 0.009 |  |  |  |  |  |  |
| Cc1nn(C)c2nnc(Nc3ccc(S(=O)(=O)N4CCN(C)CC4)cc3)nc12 | Dose-dependent effect | Dose-dependent effect | 47 | 58 | > 50 | 0.667 | > 50 | 0.0053 |  |  |  |  |  |  |
| CCOc1ccc(S(=O)(=O)N2CCCC2)cc1-c1nnc2c(n1)c(C)nn2C | Dose-dependent effect | Dose-dependent effect |  |  |  |  |  |  | Dose-dependent effect | 112 | Dose-dependent effect | 120 | 130 | 159 |
| Cc1nn(C)c2nnc(S(C)(=O)=O)nc12 |  |  |  |  | > 50 | 0.774 | 0.089 | 0.0066 |  |  |  |  |  |  |
| CCOc1ccc(S(=O)(=O)N2CCCCC2)cc1-c1nnc2c(n1)c(C)nn2C | Dose-dependent effect | Dose-dependent effect |  |  |  |  |  |  | Dose-dependent effect | 105 | Dose-dependent effect | 98 | 112 | 126 |
| Cc1nn(C)c2nnc(Nc3ccc(S(=O)(=O)N4CCOCC4)cc3)nc12 | Dose-dependent effect | Dose-dependent effect | > 200 | > 200 |  |  |  |  |  |  |  |  |  |  |
| Cc1nn(C)c2nnc(Nc3ccc(S(=O)(=O)NCCN)cc3)nc12 | Dose-dependent effect | Dose-dependent effect | 112 | 95 | > 50 | 0.0621 | 0.0237 | 0.0071 |  |  |  |  |  |  |
| Cc1nn(C)c2nnc(Nc3ccc(S(=O)(=O)N4CCCCC4)cc3)nc12 | Dose-dependent effect | Dose-dependent effect | 163 | 145 | > 50 | 0.492 | > 50 | 0.0062 |  |  |  |  |  |  |
| CCOc1ccc(S(=O)(=O)NCCN)cc1-c1nnc2c(n1)c(C)nn2C | Dose-dependent effect | Dose-dependent effect |  |  |  |  |  |  | Dose-dependent effect | 190 | Dose-dependent effect | > 200 | > 200 | 200 |
| CCOc1ccc(S(=O)(=O)N2CCCNCC2)cc1-c1nnc2c(n1)c(C)nn2C | Dose-dependent effect | Dose-dependent effect |  |  |  |  |  |  | Dose-dependent effect | 123 | Dose-dependent effect | 130 | 129 | 115 |
| O=C(O)CCCc1ccc(N(CCCl)CCCl)cc1 [CHLORAMBUCIL] | Dose-dependent effect | Dose-dependent effect | 52 | 72 |  |  |  |  | Dose-dependent effect |  | Dose-dependent effect |  |  |  |
| CCOc1ccc(S(=O)(=O)N2CCOCC2)cc1-c1nnc2c(n1)c(C)nn2C | Dose-dependent effect | Dose-dependent effect |  |  |  |  |  |  | Dose-dependent effect | 181 | Dose-dependent effect | 189 | 148 | 160 |
| Cc1nn(C)c2nnc(Nc3ccc(S(=O)(=O)N4CCCNCC4)cc3)nc12 | Dose-dependent effect | Dose-dependent effect | 133 | 135 | > 50 | 0.918 | > 50 | 0.0059 |  |  |  |  |  |  |
| Cc1nn(C)c2nnc(Nc3ccc(S(N)(=O)=O)cc3)nc12 |  |  |  |  | 0.27 | 0.008 | 0.0438 | 0.0079 |  |  |  |  |  |  |
